Measured values from ChEMBL document CHEMBL1131341, “Orally active antimalarial 3-substituted trioxanes: new synthetic methodology and biological evaluation” (J Med Chem, 1998).

Experiments:
Plasmodium berghei [1] = assay: Effective in vivo dose ED90 against Plasmodium berghei N on oral administration; type: functional
In short: (§1)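 Mice infected with chloroquine-sensitive P. berghei (N) were dosed daily for 4 days at 1, 3, 10 and 30 mg/kg, with five mice per dose regimen. The ED values were derived from these four dose levels.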

Plasmodium berghei [2] = assay: Effective in vivo dose ED50 against Plasmodium berghei N after subcutaneous dose at 1,3,10 or 30 mg/kg/day, n=5; type: functional; conditions: sc; in short: as §1
Plasmodium falciparum = assay: In vitro antimalarial activity in chloroquine-sensitive Plasmodium falciparum NF54; type: functional, organism-based
In short: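 IC50 (nM) was measured against cultured parasites in quadruplicate and derived from fitted dose-response curves with R² ≥0.989.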

Plasmodium berghei [3] = assay: Effective in vivo dose ED50 against Plasmodium berghei N after oral dose at 1,3,10 or 30 mg/kg/day, n=5; type: functional; in short: as §1

Row | Structure (SMILES) | ED90 (Plasmodium berghei [1]) [µM/kg] | ED50 (Plasmodium berghei [2]) [mg/kg] | IC50 (Plasmodium falciparum) [nM] | ED50 (Plasmodium berghei [3]) [mg/kg]
1 | CO[C@H]1O[C@]2(c3ccc(COCc4ccc(F)cc4)cc3)CC[C@H]3CCCCC31OO2 | 6.8 | 3.5 | 23 | 3.8
2 | CO[C@@H]1O[C@]2(c3ccc(Cl)cc3)CC[C@H]3CCCCC31OO2 |  |  | 49 | 
3 | CO[C@@H]1O[C@]2(c3ccc(C(F)(F)F)cc3)CC[C@H]3CCCCC31OO2 |  |  | 39 | 
4 | CO[C@H]1O[C@]2(c3cccc4ccccc34)CC[C@H]3CCCCC31OO2 |  |  | 44 | 
5 | CO[C@H]1O[C@]2(C)CC[C@H]3CCCCC31OO2 |  |  | 960 | 
6 | CO[C@H]1O[C@]2(c3ccc(F)cc3)CC[C@H]3CCCCC31OO2 | 23 | 6.8 | 30 | 10
7 | CO[C@H]1O[C@]2(c3ccc(COC(C)=O)cc3)CC[C@H]3CCCCC31OO2 | 22 | 2.8 | 20 | 14
8 | CO[C@@H]1O[C@]2(c3ccc(CO)cc3)CC[C@H]3CCCCC31OO2 |  |  | 78 | 
9 | CO[C@H]1O[C@]2(c3ccc(CO)cc3)CC[C@H]3CCCCC31OO2 | 12 | 3.4 | 15 | 5.5
10 | C[C@@H]1CC[C@H]2[C@@H](C)C(=O)O[C@@H]3O[C@@]4(C)CC[C@@H]1[C@]32OO4 [ARTEMISININ] |  | 3 | 9.2 | 8.5
11 | CO[C@@H]1O[C@@]2(c3ccccc3)OOC13CCCC[C@@H]3CC2C (some centres not stated) |  |  | 21 | 
12 | CO[C@@H]1O[C@]2(c3cccc4ccccc34)CC[C@H]3CCCCC31OO2 |  |  | 170 | 
13 | CO[C@@H]1O[C@]2(c3ccc(F)cc3)CC[C@H]3CCCCC31OO2 |  |  | 65 | 
14 | CO[C@@H]1O[C@]2(CF)CC[C@H]3CCCCC31OO2 |  |  | 320 | 
15 | CO[C@@H]1O[C@]2(c3ccc(-c4ccccc4)cc3)CC[C@H]3CCCCC31OO2 |  |  | 76 | 
16 | CO[C@@H]1O[C@]2(c3ccc(COC(C)=O)cc3)CC[C@H]3CCCCC31OO2 |  |  | 44 | 

Row | Structure (SMILES) | ED90 (Plasmodium berghei [1]) [µM/kg] | ED50 (Plasmodium berghei [2]) [mg/kg] | IC50 (Plasmodium falciparum) [nM] | ED50 (Plasmodium berghei [3]) [mg/kg]
17 | CO[C@@H]1O[C@]2(c3ccco3)CC[C@H]3CCCCC31OO2 |  |  | 600 | 
18 | CO[C@@H]1O[C@]2(c3ccc(COCc4ccc(F)cc4)cc3)CC[C@H]3CCCCC31OO2 |  |  | 42 | 
19 | CCN(CC)CCCC(C)Nc1ccnc2cc(Cl)ccc12 (configuration not stated) [CHLOROQUINE] |  | 1 |  | 1.2
20 | COCc1ccc([C@@]23CC[C@H]4CCCCC4(OO2)[C@@H](OC)O3)cc1 |  |  | 51 | 
21 | COC(=O)OCc1ccc([C@@]23CC[C@H]4CCCCC4(OO2)[C@H](OC)O3)cc1 |  |  | 79 | 
22 | CO[C@H]1O[C@]2(c3ccc(Cl)cc3)CC[C@H]3CCCCC31OO2 |  |  | 55 | 
23 | COCc1ccc([C@@]23CC[C@H]4CCCCC4(OO2)[C@H](OC)O3)cc1 |  |  | 39 | 
24 | CO[C@H]1O[C@]2(c3ccc(-c4ccccc4)cc3)CC[C@H]3CCCCC31OO2 |  |  | 68 | 
25 | CO[C@H]1O[C@]2(CCC(F)(F)F)CC[C@H]3CCCCC31OO2 |  |  | 84 | 
26 | CO[C@@H]1O[C@]2(c3ccccc3)CC[C@H]3CCCCC31OO2 |  |  | 110 | 
27 | CO[C@H]1O[C@]2(c3ccc(F)cc3C)CC[C@H]3CCCC[C@@]31OO2 |  |  | 34 | 
28 | CO[C@H]1O[C@]2(c3ccccc3)CC[C@H]3CCCCC31OO2 |  |  | 38 | 
29 | CO[C@@H]1O[C@]2(c3ccc(F)cc3C)CC[C@H]3CCCC[C@@]31OO2 |  |  | 99 | 
30 | CO[C@H]1O[C@]2(c3ccc(C(F)(F)F)cc3)CC[C@H]3CCCCC31OO2 |  |  | 53 | 
31 | CO[C@H]1O[C@]2(CF)CC[C@H]3CCCCC31OO2 |  |  | 160 | 
32 | COc1ccc([C@@]23CC[C@H]4CCCCC4(OO2)C(OC)O3)cc1 (some centres not stated) |  |  | > 2500 | 
